Consider 6 compounds from ChEMBL document CHEMBL1667725, “Tuberatolides, potent FXR antagonists from the Korean marine tunicate Botryllus tuberatus” (J Nat Prod, 2011).

Test [1] concerns the target T1, Mineralocorticoid receptor (Homo sapiens) (UniProt P08235).
T1 sequence (whole entry): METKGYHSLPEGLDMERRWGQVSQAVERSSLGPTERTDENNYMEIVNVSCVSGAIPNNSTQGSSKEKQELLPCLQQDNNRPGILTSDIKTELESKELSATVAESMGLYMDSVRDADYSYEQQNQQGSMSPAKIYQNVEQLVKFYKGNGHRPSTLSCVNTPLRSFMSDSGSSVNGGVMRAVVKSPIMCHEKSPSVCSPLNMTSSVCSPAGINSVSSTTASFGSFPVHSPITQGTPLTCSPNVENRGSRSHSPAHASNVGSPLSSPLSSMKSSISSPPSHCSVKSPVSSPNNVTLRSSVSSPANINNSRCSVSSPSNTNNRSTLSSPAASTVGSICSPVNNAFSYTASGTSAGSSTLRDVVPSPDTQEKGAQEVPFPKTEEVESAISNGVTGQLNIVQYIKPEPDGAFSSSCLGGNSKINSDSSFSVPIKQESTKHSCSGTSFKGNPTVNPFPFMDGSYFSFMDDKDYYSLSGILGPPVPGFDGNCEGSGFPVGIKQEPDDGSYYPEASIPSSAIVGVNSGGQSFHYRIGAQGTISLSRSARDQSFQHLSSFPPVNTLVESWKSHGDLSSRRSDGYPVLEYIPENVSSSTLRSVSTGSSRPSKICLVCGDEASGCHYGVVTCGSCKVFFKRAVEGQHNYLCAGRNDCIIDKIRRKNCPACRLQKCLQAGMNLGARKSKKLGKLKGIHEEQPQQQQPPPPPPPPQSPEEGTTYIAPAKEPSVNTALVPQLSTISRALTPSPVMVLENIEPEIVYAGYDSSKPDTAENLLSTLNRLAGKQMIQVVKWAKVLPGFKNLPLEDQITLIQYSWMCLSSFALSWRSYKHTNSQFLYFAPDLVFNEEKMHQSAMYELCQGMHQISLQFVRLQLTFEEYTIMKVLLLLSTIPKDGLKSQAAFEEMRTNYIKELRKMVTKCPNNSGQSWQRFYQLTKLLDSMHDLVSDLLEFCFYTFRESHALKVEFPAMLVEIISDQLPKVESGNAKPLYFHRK
Put plainly: Effect on human Gal4-fused MCR at 10 uM by luciferase reporter gene assay. (In general: In a reporter assay the amount or activity of a reporter protein is the signal.)

In test [2] the target is T2, Retinoic acid receptor alpha (Homo sapiens) (UniProt P10276).
T2 sequence (whole entry): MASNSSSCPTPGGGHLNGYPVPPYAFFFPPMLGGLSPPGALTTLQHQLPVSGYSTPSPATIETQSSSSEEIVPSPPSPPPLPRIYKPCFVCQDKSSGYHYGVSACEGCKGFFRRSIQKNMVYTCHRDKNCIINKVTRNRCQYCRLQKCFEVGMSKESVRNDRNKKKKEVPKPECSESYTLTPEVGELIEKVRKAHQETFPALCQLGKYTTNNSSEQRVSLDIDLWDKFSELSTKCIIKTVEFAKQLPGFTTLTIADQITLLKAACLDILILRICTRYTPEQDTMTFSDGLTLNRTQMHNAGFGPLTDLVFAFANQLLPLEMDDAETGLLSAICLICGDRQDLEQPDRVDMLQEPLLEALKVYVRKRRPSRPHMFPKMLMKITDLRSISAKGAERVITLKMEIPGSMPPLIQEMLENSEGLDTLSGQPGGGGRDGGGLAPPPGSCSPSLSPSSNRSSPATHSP
The test can be described thus: Effect on human Gal4-fused RAR alpha at 10 uM by luciferase reporter gene assay.

Test [3] concerns the target T3, Bile acid receptor (Homo sapiens) (UniProt Q96RI1).
T3 sequence (whole entry): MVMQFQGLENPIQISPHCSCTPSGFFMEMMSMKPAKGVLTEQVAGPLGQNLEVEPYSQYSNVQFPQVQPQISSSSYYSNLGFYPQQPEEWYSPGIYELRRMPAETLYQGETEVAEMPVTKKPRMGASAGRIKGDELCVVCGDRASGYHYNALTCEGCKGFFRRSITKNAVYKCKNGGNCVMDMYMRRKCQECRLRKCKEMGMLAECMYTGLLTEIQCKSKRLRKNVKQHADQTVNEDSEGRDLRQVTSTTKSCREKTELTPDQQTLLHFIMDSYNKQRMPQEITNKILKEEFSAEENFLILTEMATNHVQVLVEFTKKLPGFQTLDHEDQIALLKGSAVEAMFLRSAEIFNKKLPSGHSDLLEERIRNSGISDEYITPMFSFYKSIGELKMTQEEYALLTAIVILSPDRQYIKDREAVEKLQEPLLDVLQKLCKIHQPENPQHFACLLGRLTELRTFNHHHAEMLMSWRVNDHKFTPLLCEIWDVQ
Put plainly: Binding affinity to human FXR ligand binding domain cell free system assessed as release of co-activator peptide SRC-1 after 1 hr by surface plasmon resonance method. An outline of the steps: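 BIAcore SPR: hFXR LBD (4 µM) preincubated 1 h with compound plus 50 µM CDCA, then injected over a sensor chip bearing immobilized SRC-1 co-activator peptide; co-activator peptide binding to the LBD monitored.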
A general note: Surface plasmon resonance follows binding to a sensor surface in real time, without labels.

Test [4] addresses T4, Androgen receptor (Homo sapiens) (UniProt P10275).
T4 sequence (whole entry): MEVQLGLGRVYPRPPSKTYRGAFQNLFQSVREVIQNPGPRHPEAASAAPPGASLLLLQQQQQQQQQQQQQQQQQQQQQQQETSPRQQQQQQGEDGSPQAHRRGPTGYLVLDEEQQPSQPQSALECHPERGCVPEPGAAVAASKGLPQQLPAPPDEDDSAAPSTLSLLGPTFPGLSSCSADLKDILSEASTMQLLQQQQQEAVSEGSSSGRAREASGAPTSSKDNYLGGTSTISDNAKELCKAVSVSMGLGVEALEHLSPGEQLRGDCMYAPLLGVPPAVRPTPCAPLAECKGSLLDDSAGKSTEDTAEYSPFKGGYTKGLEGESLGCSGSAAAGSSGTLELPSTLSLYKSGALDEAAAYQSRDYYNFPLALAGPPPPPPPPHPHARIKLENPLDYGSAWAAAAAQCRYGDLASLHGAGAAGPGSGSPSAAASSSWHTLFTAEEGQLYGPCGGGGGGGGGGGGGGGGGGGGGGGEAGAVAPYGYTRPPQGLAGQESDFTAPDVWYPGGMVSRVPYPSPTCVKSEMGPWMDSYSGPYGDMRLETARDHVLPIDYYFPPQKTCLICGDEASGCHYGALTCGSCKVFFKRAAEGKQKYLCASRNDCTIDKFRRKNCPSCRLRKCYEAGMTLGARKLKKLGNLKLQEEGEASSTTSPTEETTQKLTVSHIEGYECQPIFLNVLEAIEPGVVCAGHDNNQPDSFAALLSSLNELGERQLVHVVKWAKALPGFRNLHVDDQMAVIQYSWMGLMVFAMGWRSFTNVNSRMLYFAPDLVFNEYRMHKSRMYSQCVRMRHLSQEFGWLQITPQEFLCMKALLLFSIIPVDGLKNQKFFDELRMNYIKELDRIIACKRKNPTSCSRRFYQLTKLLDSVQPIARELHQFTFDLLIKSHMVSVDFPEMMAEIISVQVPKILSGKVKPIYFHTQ
The test can be described thus: Effect on human Gal4-fused AR at 10 uM by luciferase reporter gene assay.

Active and inactive are the calls of the source. No cut-off for these calls is given here.

With `CC(C)=CCCC1=C[C@@H](C/C(C)=C/CC[C@]2(C)C=Cc3cc(O)cc(C)c3O2)OC1=O` [2'-EPI-TUBERATOLIDE B], the result in test [1], in test [2] and in test [4] was inactive. Further, the result in test [3] was Active.
For the compound `CC(C)=CCC/C(=C/CC/C(C)=C/CC[C@]1(C)C=Cc2cc(O)cc(C)c2O1)C(=O)O` [(R)-SARGACHROMENOL], the outcome in test [1], in test [2] and in test [4] was inactive. Besides, the outcome in test [3] was Active.
Consider `CC(C)=CCC/C(=C/CC/C(C)=C/CC[C@@]1(C)C=Cc2cc(O)cc(C)c2O1)C(=O)O` [(S)-SARGACHROMENOL], for which the outcome in test [1], in test [2] and in test [4] was inactive. The result in test [3] was Active.
With `CC(=O)CC/C=C(\C)C[C@@H]1C=C(CCC=C(C)C)C(=O)O1` [TUBERATOLIDE A], the outcome in test [1], in test [2] and in test [4] was inactive. Further, the outcome in test [3] was Active.
For `CC(C)=CCCC1=C[C@@H](C/C(C)=C/CC[C@@]2(C)C=Cc3cc(O)cc(C)c3O2)OC1=O` [TUBERATOLIDE B], the result in test [1], in test [2] and in test [4] was inactive. Besides, the outcome in test [3] was Active.
For the compound `CC(C)=CCCC1=C[C@@H](C/C(C)=C/CC/C(C)=C/CC2=CC(=O)C=C(C)C2=O)OC1=O` [YEZOQUINOLIDE], the outcome in test [1], in test [2] and in test [4] was inactive. Further, in test [3], the result was Active.
